Results published in ChEMBL document CHEMBL1149113 (J Med Chem, 2004).

Columns and labels:
B2 bradykinin receptor [1] = molecular target: T1, B2 bradykinin receptor (Cavia porcellus, UniProt O70526); assay: In vitro inhibitory activity towards bradykinin receptor B2 using [3H]BK (0.06 nM) as a radioligand in guinea pig ileum membrane preparation; format: cell membranes
T1 sequence (O70526 whole entry): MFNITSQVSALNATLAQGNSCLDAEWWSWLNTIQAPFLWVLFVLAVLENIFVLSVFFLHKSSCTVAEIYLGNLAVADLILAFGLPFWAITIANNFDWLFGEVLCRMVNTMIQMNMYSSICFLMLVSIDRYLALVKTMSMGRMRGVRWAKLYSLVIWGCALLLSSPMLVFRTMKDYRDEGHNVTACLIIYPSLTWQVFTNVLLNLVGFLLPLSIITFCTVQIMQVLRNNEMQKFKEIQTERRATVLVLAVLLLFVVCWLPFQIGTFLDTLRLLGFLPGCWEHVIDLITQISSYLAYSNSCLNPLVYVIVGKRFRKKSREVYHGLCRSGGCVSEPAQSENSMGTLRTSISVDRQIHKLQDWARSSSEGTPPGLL
Procedure, shortened: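 Ileal membranes from male Hartley guinea pigs, prepared in TES/1,10-phenanthroline pH 6.8 with 100000 g pellet. Membranes (0.2 mg protein/mL) incubated with [3H]BK and varying compound concentrations 60 min at room temperature in binding buffer with bacitracin, DTT, captopril, BSA. Filter harvest, scintillation counting; nonspecific with 1 μM BK. IC50 as mean of ≥3 determinations.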

B2 bradykinin receptor [2] = molecular target: T2, B2 bradykinin receptor (Homo sapiens, UniProt P30411); assay: In vitro inhibitory activity towards human bradykinin receptor B2 expressed in CHO cells using [3H]BK (1.0 nM) as a radioligand; format: cell-based
T2 sequence (P30411 whole entry): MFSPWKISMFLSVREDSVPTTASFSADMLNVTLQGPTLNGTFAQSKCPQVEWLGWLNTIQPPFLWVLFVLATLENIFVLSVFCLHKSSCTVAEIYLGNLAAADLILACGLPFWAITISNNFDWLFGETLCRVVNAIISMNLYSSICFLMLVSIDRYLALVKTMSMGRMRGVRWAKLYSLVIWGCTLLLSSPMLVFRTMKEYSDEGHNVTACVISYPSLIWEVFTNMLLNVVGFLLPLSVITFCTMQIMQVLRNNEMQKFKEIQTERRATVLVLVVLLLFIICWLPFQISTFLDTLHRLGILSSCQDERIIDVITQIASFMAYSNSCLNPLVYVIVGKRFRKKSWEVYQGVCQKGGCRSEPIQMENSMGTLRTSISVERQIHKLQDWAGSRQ
Procedure, shortened: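 Stably transfected CHO (dhfr-) cells seeded at 3.0 × 10^4 cells/well, cultured 1 day, then incubated with test compounds for 2 h at 4 °C. Binding buffer was HEPES/N-methyl-D-glucamine pH 7.2 with bacitracin, enalaprilat and BSA. Cells solubilized in SDS/NaOH and counted by scintillation; nonspecific binding with 1 μM unlabeled BK. Run three times.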

Cavia porcellus [3] = assay: Compound was evaluated for percentage inhibition against BK-induced bronchoconstriction in anesthetized guinea pig, intravenously at a concentration of 10 mg/kg; format: functional; conditions: route intravenous
Procedure, shortened: (§1)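 Male Hartley guinea pigs (470-750 g), fasted overnight, pentobarbital 30 mg/kg ip, tracheal and jugular cannulation, ventilated 10 mL/kg at 60 breaths/min; alcuronium 0.5 mg/kg iv, propranolol 10 mg/kg sc. BK 5 μg/kg iv; compound in 5% citric acid iv 25 min later, BK repeated 5 min after drug. Peak insufflation pressure rise (Konzett-Rossler); % inhibition vs vehicle, n=3-4.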

Cavia porcellus [4] = assay: Compound was evaluated for percentage inhibition against BK-induced bronchoconstriction in anesthetized guinea pig, intravenously at a concentration of 1 mg/kg; format: functional; conditions: route intravenous; procedure, shortened: as §1

Row | Structure (SMILES) | IC50 (B2 bradykinin receptor [1]) | IC50 (B2 bradykinin receptor [2]) | inhibition in vivo at 10 mg/kg (Cavia porcellus [3]) | inhibition in vivo at 1 mg/kg (Cavia porcellus [4])
1 | Cc1cc(-n2cccn2)c2cccc(OCc3c(Cl)ccc(N(C)C(=O)CNC(=O)/C=C/c4ccc(C(=O)N(C)C)cc4)c3Cl)c2n1 | 3.3 nM | 0.18 nM | – | –
2 | Cc1cc(-n2ccnn2)c2cccc(OCc3c(Cl)ccc(N(C)C(=O)CNC(=O)/C=C/c4ccc(C(=O)N(C)C)cc4)c3Cl)c2n1 | 9.1 nM | 0.28 nM | – | –
3 | CNC(=O)c1ccc(/C=C/C(=O)NCC(=O)N(C)c2ccc(Cl)c(COc3cccc4c(-n5ccnc5)cc(C)nc34)c2Cl)cc1 | 3.7 nM | 0.28 nM | – | –
4 | CNC(=O)c1ccc(/C=C/C(=O)NCC(=O)N(C)c2ccc(C)c(COc3cccc4c(-c5ccccc5)cc(C)nc34)c2C)cc1 | 3.1 nM | 1 nM | – | –
5 | CNC(=O)c1ccc(/C=C/C(=O)NCC(=O)N(C)c2ccc(Cl)c(COc3cccc4c(-n5cccn5)cc(C)nc34)c2Cl)cc1 | 2.7 nM | 0.17 nM | – | –
6 | Cc1cc(-n2ccnc2)c2cccc(OCc3c(Cl)ccc(N(C)C(=O)CNC(=O)/C=C/c4ccc(C(=O)N(C)C)cc4)c3Cl)c2n1 | 4.3 nM | 0.35 nM | – | –
7 | Cc1cc(-n2ccnc2)c2cccc(OCc3c(Cl)ccc(-n4cccc4CNC(=O)/C=C/c4ccc(C(=O)NCc5ccccn5)cc4)c3Cl)c2n1 | 6 nM | 0.43 nM | – | –
8 | Cc1cc(-n2ccnc2)c2cccc(OCc3c(Cl)ccc(N(C)C(=O)CNC(=O)Nc4cccc(C(=O)Nc5ccncc5)c4)c3Cl)c2n1 | 6.6 nM | 0.23 nM | 56.8% | –
9 | Cc1cc(-n2ccnc2)c2cccc(OCc3c(Cl)ccc(N(C)C(=O)CNC(=O)/C=C/c4ccc(C(=O)Nc5ccncc5)cc4)c3Cl)c2n1 | 17 nM | 0.42 nM | – | –
10 | CNC(=O)c1ccc(/C=C/C(=O)NCC(=O)N(C)c2ccc(Cl)c(COc3cccc4c(-n5cncn5)cc(C)nc34)c2Cl)cc1 | 4.4 nM | 0.23 nM | – | –
11 | Cc1cc(-n2ccnc2)c2cccc(OCc3c(Cl)ccc(-n4cccc4CNC(=O)/C=C/c4ccc(C(=O)N(C)C)cc4)c3Cl)c2n1 | 3 nM | 0.26 nM | – | 46%
12 | CNC(=O)c1ccc(/C=C/C(=O)NCC(=O)N(C)c2ccc(Cl)c(COc3cccc4c(N(C)C)cc(C)nc34)c2Cl)cc1 | 1.8 nM | 3.2 nM | – | –
13 | N=C(N)NCCC[C@@H](N)C(=O)N[C@@H](CCCNC(=N)N)C(=O)N1CCC[C@H]1C(=O)N1C[C@H](O)C[C@H]1C(=O)NCC(=O)N[C@@H](Cc1cccs1)C(=O)N[C@@H](CO)C(=O)N1Cc2ccccc2C[C@@H]1C(=O)N1[C@H](C(=O)N[C@@H](CCCNC(=N)N)C(=O)O)C[C@@H]2CCCC[C@@H]21 [ICATIBANT] | – | – | – | 63.4%
14 | Cc1cc(N(C)C)c2cccc(OCc3c(Cl)ccc(N(C)C(=O)CNC(=O)/C=C/c4ccc(C(=O)N(C)C)cc4)c3Cl)c2n1 | 2.9 nM | 2.1 nM | – | –
